In brackets after ≈: the same amount, converted by molar mass. Activity calls are given as the source filed them. The calls are words filed in the database; no cut-off is given here.
Assays:
[1] = Cytotoxicity against human MT4 cells; format: cell-based
[2] = test system: Candida parapsilosis; experiment: Antimicrobial activity against Candida parapsilosis ATCC 22019 after 24 hrs by twofold serial microdilution method; format: functional, organism-based
[3] = test system: Pseudomonas aeruginosa; experiment: Antimicrobial activity against Pseudomonas aeruginosa NCTC 6749 after 18 hrs by twofold serial microdilution method; format: functional, organism-based
[4] = Cytotoxicity against African green monkey Vero 76 cells assessed as cell viability after 48 to 96 hrs by crystal violet staining; format: cell-based; details: chlorocebus sabaeus
[5] = test system: Coxsackievirus B5; experiment: Antiviral activity against Human coxsackievirus B5 ATCC VR-29 infected in African green monkey Vero 76 cells assessed as reduction of virus-plaque formation after 3 days by crystal violet staining; format: functional, organism-based; details: Enterovirus B, ATCC VR-29, Vero, 72 h
Procedure, shortened: (§1)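 Plaque reduction: Vero-76 at 2x10^5 cells/well grown to confluent monolayers, infected 2 h at 50–100 PFU/well; after removing unadsorbed virus, overlay of D-MEM, 1% inactivated FBS, 0.75% methylcellulose with or without serial compound dilutions; 3 days at 37°C, fixed and stained with crystal violet in 50% ethanol, plaques counted; EC50 by linear regression.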

[6] = test system: Escherichia coli; experiment: Antimicrobial activity against Escherichia coli NCTC 8196 after 18 hrs by twofold serial microdilution method; format: functional, organism-based
[7] = test system: Poliovirus 1; experiment: Antiviral activity against Poliovirus type 1 ATCC VR-1562 infected in African green monkey Vero 76 cells assessed as reduction of virus-plaque formation after 2 days by crystal violet staining; format: functional, organism-based; details: Enterovirus C, ATCC VR-1562, Vero, 48 h
[8] = test system: Vaccinia virus; experiment: Antiviral activity against Human Vaccinia virus ATCC VR-1549 infected in African green monkey Vero 76 cells assessed as reduction of virus-plaque formation after 3 days by crystal violet staining; format: functional, organism-based; details: Orthopoxvirus vaccinia, ATCC VR-1549, Vero, 72 h
[9] = Cytotoxicity against bovine MDBK cells assessed as cell viability after 48 to 96 hrs by MTT assay; format: cell-based, Bos taurus; details: cattle
[10] = test system: Human alphaherpesvirus 1; experiment: Antiviral activity against Human herpesvirus 1 KOS ATCC VR-1493 infected in African green monkey Vero 76 cells assessed as reduction of virus-plaque formation after 3 days by crystal violet staining; format: functional, organism-based; details: Human alphaherpesvirus 1, KOS ATCC VR1493, Vero, 72 h; procedure, shortened: as §1
[11] = test system: Candida albicans; experiment: Antimicrobial activity against Candida albicans ATCC 90028 after 24 hrs by twofold serial microdilution method; format: functional, organism-based
[12] = test system: Pseudomonas aeruginosa; experiment: Antimicrobial activity against Pseudomonas aeruginosa ATCC 27863 after 18 hrs by twofold serial microdilution method; format: functional, organism-based
[13] = test system: Human immunodeficiency virus 1; experiment: Antiviral activity against HIV1 3B infected in human MT4 cells assessed as protection against virus-induced cytopathogenicity by MTT assay; format: functional, organism-based; details: Human immunodeficiency virus 1, 3B
[14] = test system: Pseudomonas aeruginosa; experiment: Antimicrobial activity against Pseudomonas aeruginosa ATCC 15442 after 18 hrs by twofold serial microdilution method; format: functional, organism-based
[15] = test system: Escherichia coli; experiment: Antimicrobial activity against Escherichia coli ATCC 10538 after 18 hrs by twofold serial microdilution method; format: functional, organism-based
[16] = test system: Yellow fever virus; experiment: Antiviral activity against Yellow fever virus 17D infected in BHK cells assessed as protection against virus-induced cytopathogenicity after 3 to 4 days by MTT assay; format: functional, cell-based
[17] = test system: Candida albicans; experiment: Antimicrobial activity against Candida albicans ATCC 10231 after 24 hrs by twofold serial microdilution method; format: functional, organism-based
[18] = Cytotoxicity against BHK cells assessed as cell viability after 48 to 96 hrs by MTT assay; format: cell-based, Mesocricetus auratus; details: hamster
[19] = test system: Bordetella bronchiseptica; experiment: Antimicrobial activity against Bordetella bronchiseptica ATCC 4617 after 18 hrs by twofold serial microdilution method; format: functional, organism-based
[20] = test system: Vesicular stomatitis virus; experiment: Antiviral activity against Vesicular stomatitis virus ATCC VR 1540 infected in African green monkey Vero 76 cells assessed as reduction of virus-plaque formation after 2 days by crystal violet staining; format: functional, organism-based; details: ATCC VR 1540, Vero, 48 h
[21] = test system: Mammalian orthoreovirus 1; experiment: Antiviral activity against Reovirus type-1 ATCC VR-214 infected in BHK cells assessed as protection against virus-induced cytopathogenicity after 3 to 4 days by MTT assay; format: functional, cell-based; details: Mammalian orthoreovirus 1, ATCC VR-214, BHK
Procedure, shortened: (§2)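 Cells seeded in 96-well plates (BHK 5x10^4, MDBK 3x10^4 cells/well), grown overnight to confluence, infected at m.o.i. 0.01 (BHK for Reo-1, MDBK for BVDV); serial compound dilutions in maintenance medium with 0.5% inactivated FBS added after 1 h; viability by MTT after 3–4 days at 37°C; EC50 for 50% protection by linear regression.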

[22] = test system: Escherichia coli; experiment: Antimicrobial activity against Escherichia coli ATCC 25922 after 18 hrs by twofold serial microdilution method; format: functional, organism-based
[23] = Antiviral activity against Bovine viral diarrhea virus 1-NADL ATCC VR-534 infected in MDBK cells assessed as protection against virus-induced cytopathogenicity after 3 to 4 days by MTT assay; format: functional, cell-based; details: Bovine viral diarrhea virus isolates and strains, ATCC VR-534, MDBK; procedure, shortened: as §2
[24] = test system: Mycobacterium tuberculosis; experiment: Antimycobacterial activity against drug-sensitive Mycobacterium tuberculosis Spec. 192; format: functional
Procedure, shortened: (§3)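 Classical test-tube successive-dilution method in Youmans' modification of Proskauer and Beck liquid medium with 10% bovine serum. Inoculum came from 14-day cultures. DMSO stock was 10 mg/mL, diluted geometrically in medium. Tubes were incubated at 37 °C. Concentrations tested were 3.1, 6.2, 12.5, 25, 50 and 100 µg/ml. MIC is the minimum concentration inhibiting growth relative to compound-free tubes.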

[25] = test system: Staphylococcus epidermidis; experiment: Antimicrobial activity against Staphylococcus epidermidis ATCC 12228 at 400 ug after 18 hrs by disc-diffusion method; format: functional; details: ATCC 12228, 18 h, read-out: IZ
Procedure, shortened: (§4)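 Disc diffusion on Mueller-Hinton II agar per CLSI; 9 mm paper discs loaded with 400 µg compound from DMSO solution, dried, placed on agar; growth inhibition zone diameter read after 18 h at 35°C.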

[26] = test system: Micrococcus luteus; experiment: Antimicrobial activity against Micrococcus luteus ATCC 10240 at 400 ug after 18 hrs by disc-diffusion method; format: functional; details: ATCC 10240, 18 h, read-out: IZ; procedure, shortened: as §4
[27] = test system: Staphylococcus epidermidis; experiment: Antimicrobial activity against Staphylococcus epidermidis ATCC 35984 after 18 hrs by twofold serial microdilution method; format: functional; details: ATCC 35984, 18 h
[28] = test system: Bacillus cereus; experiment: Antimicrobial activity against Bacillus cereus ATCC 11778 at 400 ug after 18 hrs by disc-diffusion method; format: functional; details: ATCC 11778, 18 h, read-out: IZ; procedure, shortened: as §4
[29] = test system: Enterococcus hirae; experiment: Antimicrobial activity against Enterococcus hirae ATCC 10541 at 400 ug after 18 hrs by disc-diffusion method; format: functional; details: ATCC 10541, 18 h, read-out: IZ; procedure, shortened: as §4
[30] = test system: Staphylococcus aureus; experiment: Antimicrobial activity against Staphylococcus aureus ATCC 6538 after 18 hrs by twofold serial microdilution method; format: functional; details: ATCC 6538, 18 h
[31] = test system: Mycobacterium tuberculosis; experiment: Antimycobacterial activity against Mycobacterium tuberculosis H37Rv ATCC 25618; format: functional; procedure, shortened: as §3
[32] = test system: Staphylococcus epidermidis; experiment: Antimicrobial activity against Staphylococcus epidermidis ATCC 12228 after 18 hrs by twofold serial microdilution method; format: functional; details: ATCC 12228, 18 h
[33] = test system: Staphylococcus aureus; experiment: Antimicrobial activity against Staphylococcus aureus NCTC 4163 at 400 ug after 18 hrs by disc-diffusion method; format: functional; details: NCTC 4163, 18 h, read-out: IZ; procedure, shortened: as §4
[34] = test system: Staphylococcus epidermidis; experiment: Antimicrobial activity against Staphylococcus epidermidis ATCC 35984 at 400 ug after 18 hrs by disc-diffusion method; format: functional; details: ATCC 35984, 18 h, read-out: IZ; procedure, shortened: as §4
[35] = test system: Staphylococcus aureus; experiment: Antimicrobial activity against Staphylococcus aureus ATCC 6538 at 400 ug after 18 hrs by disc-diffusion method; format: functional; details: ATCC 6538, 18 h, read-out: IZ; procedure, shortened: as §4
[36] = test system: Staphylococcus aureus; experiment: Antimicrobial activity against Staphylococcus aureus ATCC 29213 after 18 hrs by twofold serial microdilution method; format: functional; details: ATCC 29213, 18 h
[37] = test system: Staphylococcus aureus; experiment: Antimicrobial activity against Staphylococcus aureus ATCC 25923 after 18 hrs by twofold serial microdilution method; format: functional; details: ATCC 25923, 18 h
[38] = test system: Staphylococcus aureus; experiment: Antimicrobial activity against Staphylococcus aureus ATCC 25923 at 400 ug after 18 hrs by disc-diffusion method; format: functional; details: ATCC 25923, 18 h, read-out: IZ; procedure, shortened: as §4
[39] = test system: Enterococcus faecalis; experiment: Antimicrobial activity against Enterococcus faecalis ATCC 29212 at 400 ug after 18 hrs by disc-diffusion method; format: functional; details: ATCC 29212, 18 h, read-out: IZ; procedure, shortened: as §4
[40] = test system: Staphylococcus aureus; experiment: Antimicrobial activity against Staphylococcus aureus NCTC 4163 after 18 hrs by twofold serial microdilution method; format: functional; details: NCTC 4163, 18 h
[41] = test system: Micrococcus luteus; experiment: Antimicrobial activity against Micrococcus luteus ATCC 9341 at 400 ug after 18 hrs by disc-diffusion method; format: functional; details: ATCC 9341, 18 h, read-out: IZ; procedure, shortened: as §4
[42] = test system: Bacillus subtilis; experiment: Antimicrobial activity against Bacillus subtilis ATCC 6633 at 400 ug after 18 hrs by disc-diffusion method; format: functional; details: ATCC 6633, 18 h, read-out: IZ; procedure, shortened: as §4
[43] = test system: Staphylococcus aureus; experiment: Antimicrobial activity against Staphylococcus aureus ATCC 29213 at 400 ug after 18 hrs by disc-diffusion method; format: functional; details: ATCC 29213, 18 h, read-out: IZ; procedure, shortened: as §4
[44] = test system: Proteus vulgaris; experiment: Antimicrobial activity against Proteus vulgaris NCTC 4635 at 400 ug after 18 hrs by disc-diffusion method; format: functional; procedure, shortened: as §4

FC(F)(F)c1cccc(NC(=S)Nc2ccccc2Br)c1
CC50 [1]: 36 µM | Activity [2]: inactive | Activity [3]: inactive | CC50 [4]: 50 µM | EC50 [5]: > 50 µM | Activity [6]: inactive | EC50 [7]: > 50 µM | EC50 [8]: > 50 µM | CC50 [9]: > 100 µM | EC50 [10]: > 50 µM | Activity [11]: inactive | Activity [12]: inactive | EC50 [13]: > 36 µM | Activity [14]: inactive | Activity [15]: inactive | EC50 [16]: > 59 µM | Activity [17]: inactive | CC50 [18]: 59 µM | Activity [19]: inactive | EC50 [20]: > 50 µM | EC50 [21]: > 59 µM | Activity [22]: inactive | EC50 [23]: > 100 µM

FC(F)(F)c1cccc(NC(=S)NCc2ccco2)c1
MIC [24]: > 100 µg/mL | zone of inhibition at 400 µg/disc [25]: 12 mm | zone of inhibition at 400 µg/disc [26]: 13 mm | CC50 [1]: 43 µM | MIC [27]: 512 µg/mL (≈ 1700 µM) | zone of inhibition at 400 µg/disc [28]: 13 mm | zone of inhibition at 400 µg/disc [29]: 13 mm | MIC [30]: 256 µg/mL (≈ 852 µM) | CC50 [4]: 50 µM | MIC [31]: > 100 µg/mL | EC50 [5]: > 50 µM | MIC [32]: 256 µg/mL (≈ 852 µM) | zone of inhibition at 400 µg/disc [33]: 14 mm | EC50 [7]: > 50 µM | zone of inhibition at 400 µg/disc [34]: 13 mm | EC50 [8]: > 50 µM | CC50 [9]: > 100 µM | EC50 [10]: > 50 µM | zone of inhibition at 400 µg/disc [35]: 14 mm | MIC [36]: 256 µg/mL (≈ 852 µM) | MIC [37]: 256 µg/mL (≈ 852 µM) | EC50 [13]: > 43 µM | zone of inhibition at 400 µg/disc [38]: 14 mm | EC50 [16]: > 48 µM | zone of inhibition at 400 µg/disc [39]: 0 mm | MIC [40]: 256 µg/mL (≈ 852 µM) | zone of inhibition at 400 µg/disc [41]: 13 mm | CC50 [18]: 48 µM | zone of inhibition at 400 µg/disc [42]: 15 mm | EC50 [20]: > 50 µM | zone of inhibition at 400 µg/disc [43]: 19 mm | inhibition zone (IZ) [44]: inactive | EC50 [21]: > 48 µM | EC50 [23]: > 100 µM

CCCC[C@H]1CC[C@H](c2ccc(NC(=S)Nc3cccc(C(F)(F)F)c3)cc2)CC1
CC50 [1]: 22 µM | Activity [2]: inactive | Activity [3]: inactive | CC50 [4]: 17 µM | EC50 [5]: > 17 µM | Activity [6]: inactive | EC50 [7]: > 17 µM | EC50 [8]: > 17 µM | CC50 [9]: 10 µM | EC50 [10]: > 17 µM | Activity [11]: inactive | Activity [12]: inactive | EC50 [13]: > 22 µM | Activity [14]: inactive | Activity [15]: inactive | EC50 [16]: > 9.5 µM | Activity [17]: inactive | CC50 [18]: 9.5 µM | Activity [19]: inactive | EC50 [20]: > 17 µM | EC50 [21]: > 9.5 µM | Activity [22]: inactive | EC50 [23]: > 10 µM

Reference: ChEMBL document CHEMBL3616436, “Synthesis, cytotoxicity and antimicrobial activity of thiourea derivatives incorporating 3-(trifluoromethyl)phenyl moiety” (Eur J Med Chem, 2015)
